Assay outcomes: PubChem, NMMLSC
Most compounds without a hit are left out; they make up all but 0.9% or so of the library.
RGS8-Gao reg = regulators of human RGS8-Galphao interaction | P09471 | multiplexed bead flow cytometry, RGS8-Galphao binding; actives lie on both sides | response (percent of control binding), % at 10 µM | 220,000 tested, 0.34% active | AID 1423; in the data active = response below about 60% or above about 140%; inactive = in between;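 note: Galphao activated as the GDP aluminium fluoride complex binding bead-coupled RGS8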
RGS4-Gao reg = human RGS4-Galphao interaction regulation | Multiplexed bead flow cytometry, RGS4-Galphao binding; actives lie on both sides | binding response (% of control), % at 10 µM | 220,000 tested, 0.33% active | AID 1415 | P09471; in the data active = binding response below about 49% or above about 150%; inactive = in between;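 note: fluorescent Galphao activated with aluminum fluoride binding bead-coupled RGS4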
RGS16-Gao HTS = RGS16-Galphao interaction regulator (human). O15492+P09471. bead-based flow cytometry RGS16-Galphao binding, fluorescence; actives lie on both sides. binding response (% of control), % at 10 µM. 220,000 tested, 0.38% active. AID 1441;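 note: Galphao activated by GDP with aluminum fluoride before binding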
ABCB1 inh = blocks JC-1 efflux by human ABCB1 transporter. P08183. CCRF-Adr cells, flow cytometry. inhibition, % at 6.6 µM. 190,000 tested, 0.067% active. AID 1326; in the data active = inhibition above about 40%;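 note: 0% = vehicle and 100% = reference inhibitor; higher value means more JC-1 retained so stronger ABCB1 efflux block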
ABCG2 block = human ABCG2 inhibition, ABCB1 as counter-screen; Q9UNQ0; IgMXP3 cells, JC-1 efflux, flow cytometry; inhibition, % at 6.6 µM; 190,000 tested, 0.1% active;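 active = inhibition above 80%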;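 note: 0% = DMSO and 100% = nicardipine control wells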
Target sequence (Q9UNQ0 whole entry, looked up): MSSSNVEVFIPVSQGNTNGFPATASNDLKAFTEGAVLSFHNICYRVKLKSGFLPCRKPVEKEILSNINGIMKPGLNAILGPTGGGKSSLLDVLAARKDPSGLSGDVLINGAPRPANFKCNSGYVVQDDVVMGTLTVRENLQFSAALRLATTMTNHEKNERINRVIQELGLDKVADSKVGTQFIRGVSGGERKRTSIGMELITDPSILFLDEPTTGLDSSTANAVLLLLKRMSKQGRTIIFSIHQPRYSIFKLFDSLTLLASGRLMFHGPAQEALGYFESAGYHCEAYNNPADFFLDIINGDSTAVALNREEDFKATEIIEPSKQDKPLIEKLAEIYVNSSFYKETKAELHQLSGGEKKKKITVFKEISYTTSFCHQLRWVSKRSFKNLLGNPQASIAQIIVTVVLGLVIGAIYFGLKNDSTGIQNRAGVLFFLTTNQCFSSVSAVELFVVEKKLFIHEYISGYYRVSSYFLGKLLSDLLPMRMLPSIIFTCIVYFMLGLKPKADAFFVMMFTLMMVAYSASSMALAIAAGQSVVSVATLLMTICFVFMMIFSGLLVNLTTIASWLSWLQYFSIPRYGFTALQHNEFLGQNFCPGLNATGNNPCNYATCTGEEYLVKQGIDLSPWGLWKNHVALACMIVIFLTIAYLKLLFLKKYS
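Test system: IgMXP3 (ABCG2) plus far-red-tagged CCRF-Adr (ABCB1) cells / Amount: 3 million cells/mL in well / Reagent: JC-1 transporter substrate / Timing: 10 min compound exposure, 25 °C / Signal: flow cytometry, 530 nm JC-1 signal / Read-out: percent efflux inhibition, scaled nicardipine 100% to DMSO 0% / Benchmarks: nicardipine as high control, DMSO as low control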
RGS7-Gao = human RGS7-Galphao interaction regulation | Multiplexed bead flow cytometry, RGS7-Galphao binding; actives lie on both sides | binding response (% of control), % at 10 µM | 220,000 tested, 0.35% active | AID 1439; in the data active = binding response below about 49% or above about 150%; inconclusive = no clear call, values can overlap the other calls; inactive = in between;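 note: fluorescent Galphao held in activated GDP-AlF4 state binding bead-coupled RGS7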
RGS-Gao = modulates binding between human RGS4 and Galphao; multiplexed bead flow cytometry, RGS–Galpha-o binding; AID 1504; RGS4–Galpha-o binding response, % at 10 µM; 1,600 tested, 99% active; shares compounds with RGS16-Gao HTS;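 note: fluorescently labeled Galpha-o bound to GDP with aluminium fluoride binding biotinylated RGS beads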
Avidin counter = biotin-avidin bead binding disruption counter-screen; shares compounds with RGS16-Gao HTS; streptavidin beads, fluorescein-biotin binding, flow cytometry; inhibition, % at 10 µM; 1,700 tested, under 10 active;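 active = inhibition above 50%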;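 note: median green fluorescence of gated singlet beads compared with DMSO control wells; 0% = DMSO wells and 100% = complete loss of bead fluorescence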
RGS8-Gao single = confirmation of regulators of human RGS8-Galphao interaction; shares compounds with RGS16-Gao HTS; bead-based flow cytometry RGS8-Galphao binding, fluorescence; actives lie on both sides; binding response (% of control), % at 10 µM; 1,700 tested, 3% active; AID 1836; in the data active = binding response below about 72% or above about 130%; inactive = in between;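 note: Galphao activated as GDP AlF4 complex before binding bead RGS8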
RGS7-Gao single = confirmation of regulators of human RGS7-Galphao interaction; shares compounds with RGS16-Gao HTS; bead-based flow cytometry RGS7-Galphao binding; actives lie on both sides; response (percent of control binding), % at 10 µM; 1,700 tested, 7.8% active; AID 1837; in the data active = response below about 75% or above about 130%; inactive = in between;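 note: fluorescent Galphao activated with GDP and aluminum fluoride binding bead-coupled RGS7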
RGS16-Gao single = RGS16-Galphao interaction regulation, single point confirmation; shares compounds with RGS16-Gao HTS; bead-based flow cytometry, RGS16-Galphao binding; actives lie on both sides; response (% of control binding), % at 10 µM; 1,700 tested, 4% active; AID 1838; in the data active = response below about 74% or above about 130%; inactive = in between;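 note: Galphao activated as the GDP aluminium fluoride complex binding bead-coupled RGS16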
RGS4-Gao confirm = confirmation of regulators of human RGS4-Galphao interaction; shares compounds with RGS16-Gao HTS; binding response (% of control), % at 10 µM; RGS4-Galphao binding, multiplexed bead flow cytometry; actives lie on both sides; 1,700 tested, 4% active; in the data active = binding response below about 74% or above about 130%; inactive = in between
RGS19-Gao conf = confirmation of regulators of human RGS19-Galphao interaction | bead-based flow cytometry RGS19-Galphao binding; actives lie on both sides | 1,700 tested, 5% active | response (percent of control binding), % at 10 µM | shares compounds with RGS16-Gao HTS; in the data active = response below about 50% or above about 160%; inactive = in between;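 note: 100% = no compound control and 0% = blank background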
Active calls of the source: *; i = inactive; ? = inconclusive; . = no result given; [ ] = remark or other dose. Unless noted, the rule behind the calls is not given here.

SMILES | RGS8-Gao reg | RGS4-Gao reg | RGS16-Gao HTS | ABCB1 inh | ABCG2 block | RGS7-Gao | RGS-Gao | Avidin counter | RGS8-Gao single | RGS7-Gao single | RGS16-Gao single | RGS4-Gao confirm | RGS19-Gao conf
NS(=O)(=O)c1ccc(S(=O)(=O)N2CCCC2)cc1 | 97 | 102 | 89 | 0 | 7 | 104 | . | . | . | . | . | . | .
c1ccc(SSc2ccccc2)cc1 | 64 | 100 | -4.9* | 0 | 1 | 105 | 100* | . | . | . | . | . | .
CCN(CCCNC(=O)CN(C)S(=O)(=O)c1cccc2nsnc12)c1cccc(C)c1 | . | . | . | 1 | 11 | . | . | 4 | 104 | 103 | 101 | 101 | 106
O=C(Nc1cnccn1)Nc1ccc(Cl)cc1Cl | . | . | . | 0 | 4 | . | . | 1 | 95 | 92 | 96 | 97 | 99
O=C(c1cnccn1)N(Cc1cccs1)C1(C(=O)NC2CCCCC2)CCCCC1 | 135 | 115 | 246*[activator] | 2 | -8 | 108 | 115* | 2 | 98 | 67* | 91 | 76 | 79
O=C1c2ccccc2C(=O)N1CCN1CCOCC1 | 99 | 92 | 120 | -2 | -4 | 259*[activator] | 92* | . | . | . | . | . | .
CCN(CC)c1ccc(/C=C2/C(=O)ON=C2C)cc1 | 98 | 88 | 109 | -1 | 1 | 86 | . | . | . | . | . | . | .
C#Cc1ccc([C@H]2C=C(C(=O)NCc3ccccc3)O[C@@H](OCC)[C@@H]2CCCO)cc1 | 103 | 101 | 100 | 1 | 1 | 101 | . | . | . | . | . | . | .
CCOC(=O)c1c(NC(=O)c2c(C(=O)O)cccc2[N+](=O)[O-])sc(C)c1C | 86 | 92 | 48 | 0 | 0 | 90 | . | . | . | . | . | . | .
COc1cc(/C=N/NC(=O)c2ccc(-n3cccc3)cc2)ccc1O | 14* | 16* | -86 | -1 | -7 | 16* | . | -1 | 97 | 100 | 96 | 97 | 86
Cc1nc(SCc2nc3ccccc3[nH]2)c2oc3ccccc3c2n1 | 102 | 128 | 129 | 1 | 1 | 167*[activator] | 128* | . | . | . | . | . | .
CCCC(CCC)C(=O)Nc1ccc2c(c1)N(C(=O)CN1CCN(C)CC1)c1ccccc1CC2 | 129 | 121 | 253*[activator] | 0 | 0 | 119 | 121* | 1 | 105 | 104 | 102 | 102 | 100
O=C(CN1CCCCC1)Nc1ccccc1-c1ccccc1 | 159*[activator] | 144 | i | 0 | 3 | 125 | 144* | -2 | 101 | 101 | 100 | 101 | 101
CN(C)c1ccc(/C=C2/NC(=O)NC2=O)cc1 | 145*[activator] | 549*[activator] | i | 0 | 8 | 354*[activator] | . | 1 | 102 | 103 | 105 | 102 | 104
CC1CCN(CCC(=O)N/N=C/c2ccc([N+](=O)[O-])cc2)CC1 | 99 | 99 | 99 | 0 | 0 | 98 | . | . | . | . | . | . | .
O=C(NC1CCCCCCC1)C1CCN(S(=O)(=O)N2CCCC2)CC1 | 59* | 58 | 55 | 0 | 1 | 52 | 58* | -1 | 97 | 93 | 96 | 97 | 83
CCOC(=O)C1CCCN(C2CC(=O)N(c3ccccc3)C2=O)C1 (configuration not stated) | 95 | 94 | 96 | 1 | 18 | 86 | . | . | . | . | . | . | .
COc1cccc(C(=O)Nc2cc(-c3cn4cccnc4n3)ccc2C)c1 | 103 | 100 | 105 | 0 | 2 | 102 | . | . | . | . | . | . | .
OCCSc1nc(-c2ccccc2)nc2c1CCC2 | 80 | 96 | 15* | 0 | 58 | 89 | 96* | 0 | 100 | 95 | 100 | 100 | 109
CCC(C)NC(=O)C1c2ccccc2C(=O)N1Cc1ccccc1OC (configuration not stated) | 97 | 92 | 91 | 1 | 5 | 94 | . | . | . | . | . | . | .
O=C(N/N=C/c1cn(-c2ccccc2)nc1-c1cccnc1)c1cccnc1 | 103 | 112 | 104 | 0 | 24 | 174*[activator] | 112* | 1 | 100 | 105 | 103 | 101 | 107
CCOC(=O)c1c(C)n(C)c2ccc(O)c(CN3CCN(C)CC3)c12 | 150*[activator] | 131 | 345 | 1 | 6 | 121 | 131* | 3 | 94 | 102 | 96 | 98 | 95
Cc1cc(C)c(NC(=O)c2cnn(C)c2)c(C)c1 | 4.6* | -6.8* | -386 | 0 | 0 | 2.0* | . | 0 | 111 | 118 | 112 | 114 | 101
CC(C)(C)NC(=O)NC(=O)CN1CCN(c2ncc(C(F)(F)F)cc2Cl)CC1 | . | . | . | 1 | 4 | . | . | 0 | 98 | 89 | 92 | 94 | 94
Cc1ccc(S(=O)(=O)N(CC(=O)N2CCCCCC2)c2ccccc2)cc1 | 101 | 100 | 101 | 0 | 3 | 99 | . | . | . | . | . | . | .
SMILES | RGS8-Gao reg | RGS4-Gao reg | RGS16-Gao HTS | ABCB1 inh | ABCG2 block | RGS7-Gao | RGS-Gao | Avidin counter | RGS8-Gao single | RGS7-Gao single | RGS16-Gao single | RGS4-Gao confirm | RGS19-Gao conf
CCc1ccccc1NC(=S)N(CCCN(C)C)Cc1cc2cc3c(cc2[nH]c1=O)OCO3 | 98 | 94 | 94 | 0 | 1 | 92 | . | . | . | . | . | . | .
O=C(Cc1n[nH]c(=O)c2ccccc12)OCC(=O)c1ccc2c(c1)OCCO2 | 104 | 102 | 114 | 1 | 3 | 105 | . | . | . | . | . | . | .
O=C(C1CCN(S(=O)(=O)c2ccc(Cl)cc2)CC1)N1CCOCC1 | 100 | 101 | 102 | 0 | 1 | 99 | . | . | . | . | . | . | .
O=C(Nc1ccc(Cc2ccncc2)cc1)c1cccc([N+](=O)[O-])c1 | 98 | 98 | 90 | 1 | 28 | 99 | . | . | . | . | . | . | .
Cc1cc(NC(=O)CN2C(=O)NC3(CCCCC3)C2=O)no1 | 96 | 95 | 94 | 0 | 2 | 95 | . | . | . | . | . | . | .
CCOC(=O)c1c(C)[nH]c(C(=O)COC(=O)C2CC(=O)N(Cc3ccccc3)C2)c1C (configuration not stated) | 163*[activator] | 166*[activator] | 511 | 1 | 3 | 218*[activator] | . | 0 | 99 | 95 | 92 | 95 | 93
Cc1[nH]c2ccccc2c1SCC(=O)O | 101 | 100 | 101 | 0 | -2 | 97 | . | . | . | . | . | . | .
